Screens deposited in PubChem by Broad Institute.
Hits are enriched below; roughly 5.9% of the tested compounds scored in any of these assays.
KDM4C inh: inhibitors of GASC-1 (KDM4C) histone demethylase, primary screen, biochemical, single concentration HTS | Lysine-specific demethylase 4C (Homo sapiens), Q9H3R0 | GST-KDM4C 2-372, H3K9me3 peptide, LANCE TR-FRET | inhibition, % at 12.5 µM | 0.15% of 96,000 active | AID 720574, 2013;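 active means mean replicate inhibition above about 25%, with at least 55% of replicates also reaching it, limit read from the data, passing the limit was not always enough; inconclusive means only one of those two conditions met; inactive means neither condition met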
Target sequence (Q9H3R0 2-372 limits assumed): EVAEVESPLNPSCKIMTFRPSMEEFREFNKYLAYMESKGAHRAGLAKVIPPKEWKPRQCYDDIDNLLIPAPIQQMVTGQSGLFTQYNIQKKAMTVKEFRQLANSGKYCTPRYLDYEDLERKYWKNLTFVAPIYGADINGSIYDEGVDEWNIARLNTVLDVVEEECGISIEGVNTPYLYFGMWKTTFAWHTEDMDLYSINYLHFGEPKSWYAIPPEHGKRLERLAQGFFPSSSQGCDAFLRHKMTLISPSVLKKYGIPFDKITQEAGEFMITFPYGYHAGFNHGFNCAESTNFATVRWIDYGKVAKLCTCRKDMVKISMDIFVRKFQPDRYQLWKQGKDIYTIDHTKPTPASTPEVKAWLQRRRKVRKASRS
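System – N-terminal GST-fused human GASC-1 (KDM4C) fragment, residues 2-372 · Input – enzyme final amount 10 nM · Technique – LANCE TR-FRET, Eu antibody, ULight-streptavidin, EDTA, ex 340 nm, em 618/671 nm · Medium – HEPES buffer, pH 7.5, plus ascorbate · Incubation – enzyme reaction 30 min, then detection 60 min, both room temperature · Reagent – H3K9me3 peptide with Fe(II)/2OG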
Tcruzi prolif: T. cruzi intracellular proliferation inhibitors, primary screen, cell-based, beta-gal Tulahuen parasites, NIH3T3 host, luminescence. T. cruzi beta-gal in NIH3T3, GalScreen luminescence, 90 h. inhibition, % at 8.34 µM. 5.9% of 77,000 active. AID 624255, 2012;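 active means mean inhibition above about 93%, with at least 55% of replicates each passing it, limit read from the data, passing the limit was not always enough; inconclusive means only one of those two conditions holds; inactive means neither condition holds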
Pf Dd2 inh: P. falciparum Dd2 growth inhibitors, primary screen, SYBR Green fluorescence, single dose replicates; activity change, % at 10 µM; 2.3% of 94,000 active; AID 1159554, 2015; 72 h; hits give low values; in the data active means activity change below about -80%; inconclusive means no clear call, values can overlap the other calls
IDH1 R132H inh: inhibitors of IDH1 R132H reductase, primary screen, biochemical, plate reader, single point; inhibition, % at 10 µM; Isocitrate dehydrogenase [NADP] cytoplasmic (Homo sapiens), O75874; 0.18% of 70,000 active; AID 624101, 2012; diaphorase/resazurin fluorescence, 60 min; in the data active means inhibition above about 34%; inconclusive means no clear call, values can overlap the other calls; inactive means below about 11%
Each line names hits and unclear results; the compound was inactive in the other large screens.

C[C@@H]1CN([C@H](C)CO)C(=O)c2ccccc2-c2ccccc2CO[C@@H]1CN(C)S(=O)(=O)c1ccc(C(F)(F)F)cc1	none (no result: IDH1 R132H inh)
O=C(Nc1ccccc1)N1CCCCN2[C@@H](CO)[C@@H](c3ccc(-c4ccccc4F)cc3)[C@@H]2C1	none (no result: IDH1 R132H inh)
Cc1ccc(-n2c(C)nnc2SCC(=O)Nc2cc(Cl)ccc2C)cc1	none (no result: KDM4C inh, Tcruzi prolif, Pf Dd2 inh)
C[C@@H]1CN([C@@H](C)CO)C(=O)c2c(c3ccccc3n2C)-c2ccccc2CO[C@@H]1CN(C)C(=O)Nc1ccc(-c2ccccc2)cc1	Pf Dd2 inh -88 (no result: Tcruzi prolif, IDH1 R132H inh)
C[C@@H]1CN([C@@H](C)CO)C(=O)c2cc(C#Cc3ccccc3)cnc2O[C@H]1CN(C)CC1CCOCC1	KDM4C inh 35
C[C@@H]1CCCCO[C@@H](CN(C)S(=O)(=O)c2cccs2)[C@@H](C)CN([C@@H](C)CO)C(=O)c2cc(NC(=O)Nc3ccc(C(F)(F)F)cc3)ccc2O1	Pf Dd2 inh -87
COc1ccccc1CNC(=O)C[C@H]1CC[C@@H]2[C@H](COC[C@@H](O)CN2Cc2ccccc2)O1	none (no result: Tcruzi prolif, IDH1 R132H inh)
C[C@@H]1CCCCO[C@H](CN(C)CC2CCCCC2)[C@H](C)CN([C@H](C)CO)C(=O)c2cc(NC(=O)Nc3cccc4ccccc34)ccc2O1	Pf Dd2 inh -88
CSc1nn(C)c2cnn(C)c(=O)c12	none (no result: KDM4C inh, Tcruzi prolif, Pf Dd2 inh)
COc1ccc2c3c([nH]c2c1)[C@H](CO)N(Cc1ccccc1F)CC31CN(C(=O)C2CCOCC2)C1	none (no result: Tcruzi prolif, IDH1 R132H inh)
C[C@@H]1CN([C@H](C)CO)C(=O)c2cc(NC(=O)Nc3cccc4ccccc34)ccc2O[C@@H](C)CCCCO[C@@H]1CN(C)Cc1ccncc1	none (no result: IDH1 R132H inh)
COc1ccc(C)cc1NC(=O)C(C)NS(=O)(=O)c1ccc(Cl)cc1 (stereo not given)	none (no result: KDM4C inh, Tcruzi prolif, Pf Dd2 inh)
O=C(CSc1nnc(-c2cccc(Br)c2)n1-c1ccccc1)Nc1ccccc1[N+](=O)[O-]	none (no result: KDM4C inh, Tcruzi prolif, Pf Dd2 inh)
C[C@@H]1CCCCO[C@H](CN(C)C(=O)Nc2ccc3c(c2)OCO3)[C@H](C)CN([C@H](C)CO)C(=O)c2cc(NC(=O)NC3CCCCC3)ccc2O1	Pf Dd2 inh -82.0 (no result: IDH1 R132H inh)
C[C@@H]1CN([C@@H](C)CO)C(=O)c2c(c3ccccc3n2C)-c2ccccc2CO[C@@H]1CN(C)Cc1cccc2c1OCCCO2	Pf Dd2 inh -85 (no result: Tcruzi prolif, IDH1 R132H inh)
C[C@@H]1CN([C@@H](C)CO)C(=O)c2cccc(NC(=O)CCCCCC(=O)Nc3ccccc3N)c2O[C@H]1CN(C)Cc1ccc2c(c1)OCO2	Pf Dd2 inh -88 (no result: Tcruzi prolif)
C[C@@H]1CN([C@@H](C)CO)C(=O)c2cccc(NC(=O)Nc3ccc(F)cc3)c2O[C@H]1CN(C)Cc1ccc(C(=O)Nc2ccccc2N)cc1	Pf Dd2 inh -82 (no result: Tcruzi prolif, IDH1 R132H inh)
Cc1ccc(S(=O)(=O)N[C@H]2CC[C@H](CCNC(=O)C3CCCCC3)O[C@H]2CO)cc1	KDM4C inh 72, IDH1 R132H inh 67
C[C@@H]1CCCCO[C@@H](CN(C)Cc2ccc(C(F)(F)F)cc2)[C@H](C)CN([C@@H](C)CO)C(=O)c2cc(NC(=O)Cc3ccccc3)ccc2O1	Pf Dd2 inh -86
CNC[C@H]1Oc2ncc(C#Cc3cccc(OC)c3)cc2C(=O)N([C@H](C)CO)C[C@H]1C	Pf Dd2 inh -83
C[C@@H]1CN([C@H](C)CO)C(=O)c2cc(NC(=O)Nc3cccc4ccccc34)ccc2O[C@@H](C)CCCCO[C@@H]1CN(C)CC1CCCCC1	Pf Dd2 inh -88 (no result: IDH1 R132H inh)
COc1ccc(OC)c(NC(=O)CN(c2ccc(Br)c(C)c2)S(C)(=O)=O)c1	none (no result: KDM4C inh, Tcruzi prolif, Pf Dd2 inh)
C[C@H](CO)N1C[C@H](C)[C@@H](CN(C)C(=O)Nc2ccc(-c3ccccc3)cc2)OCc2ccccc2-c2c(n(C)c3ccccc23)C1=O	Pf Dd2 inh -94 (no result: Tcruzi prolif, IDH1 R132H inh)
C[C@H]1CN([C@@H](C)CO)C(=O)c2ccccc2-c2ccccc2CO[C@@H]1CN(C)C(=O)Nc1ccc(-c2ccccc2)cc1	Pf Dd2 inh -86 (no result: Tcruzi prolif, IDH1 R132H inh)
CCCN(C)C[C@H]1Oc2ncc(C#Cc3ccccc3OC)cc2C(=O)N([C@H](C)CO)C[C@H]1C	Pf Dd2 inh -87 (no result: Tcruzi prolif)
CC(C)(C)[S@@](=O)N1Cc2cc(C(=O)NCc3ccncc3)nc(-c3cccc(-c4ccncc4)c3)c2[C@H]1CCO	none
C[C@H](CO)N1C[C@H](C)[C@@H](CN(C)S(=O)(=O)c2ccc(Cl)cc2)Oc2ccc(NC(=O)CCCCCC(=O)Nc3ccccc3N)cc2C1=O	Pf Dd2 inh -86 (no result: Tcruzi prolif)
CCN(CC(=O)O)S(=O)(=O)c1ccc2ccccc2c1	none (no result: KDM4C inh, Tcruzi prolif, Pf Dd2 inh)
COc1ccc(NC(=O)Nc2ccc3c(c2)C(=O)N([C@@H](C)CO)C[C@H](C)[C@H](CN(C)S(=O)(=O)c2ccc(C)cc2)OCCCC[C@@H](C)O3)cc1	Pf Dd2 inh -86
C[C@@H]1CCCCO[C@H](CN(C)Cc2ccc(C(F)(F)F)cc2)[C@H](C)CN([C@@H](C)CO)C(=O)c2cc(NC(=O)CCCN(C)C)ccc2O1	Pf Dd2 inh -89
O=C(NCc1nc2ccccc2n1Cc1ccccc1)c1ccccc1	none (no result: KDM4C inh, Tcruzi prolif, Pf Dd2 inh)
CNC[C@@H]1Oc2ncc(C#Cc3cccc(OC)c3)cc2C(=O)N([C@H](C)CO)C[C@@H]1C	none
C[C@@H]1CCCCO[C@@H](CN(C)C(=O)Nc2ccc3c(c2)OCO3)[C@@H](C)CN([C@H](C)CO)C(=O)c2cc(NC(=O)Nc3ccc(C(F)(F)F)cc3)ccc2O1	none
C[C@H]1CCCCO[C@H](CN(C)Cc2ccccc2)[C@@H](C)CN([C@@H](C)CO)C(=O)c2cc(NC(=O)Nc3cccc4ccccc34)ccc2O1	none (no result: Tcruzi prolif, IDH1 R132H inh)
CC1(C)CC(NC(=O)CC(c2ccc(F)cc2)c2ccco2)CCO1 (stereo not given)	none (no result: KDM4C inh, Tcruzi prolif, Pf Dd2 inh)
CN(CC(=O)Nc1ccccc1C(N)=O)S(=O)(=O)c1ccc(Br)cc1	none (no result: KDM4C inh, Tcruzi prolif, Pf Dd2 inh)
Cc1ccc(S(=O)(=O)N(C)C[C@H]2OCCCC[C@H](C)Oc3ccc(NC(=O)NC4CCCCC4)cc3C(=O)N([C@H](C)CO)C[C@H]2C)cc1	Pf Dd2 inh -83
C=C(C(=O)O[C@H]1C/C=C(/C)C[C@H](O)[C@H]2[C@H](C)C(=O)O[C@@H]2/C=C\1C)[C@@H]1CCC(=C)[C@@H]2C[C@H](O[C@@H]3O[C@H](CO)[C@@H](O)[C@H](O)[C@H]3O)C(=C)[C@@H]2C1	none (no result: KDM4C inh, Tcruzi prolif, Pf Dd2 inh)
COc1ccc(NC(=O)Nc2ccc3c(c2)C(=O)N([C@H](C)CO)C[C@@H](C)[C@H](CN(C)S(=O)(=O)c2ccc(C)cc2)OCCCC[C@H](C)O3)cc1	none
Cc1noc(C)c1S(=O)(=O)N(C)C[C@@H]1OCCCC[C@H](C)Oc2ccc(NC(=O)C3CCCCC3)cc2C(=O)N([C@@H](C)CO)C[C@H]1C	Pf Dd2 inh -83
CCS(=O)(=O)N1CC2(CN(Cc3ccccc3F)[C@H](CO)c3[nH]c4cc(OC)ccc4c32)C1	Pf Dd2 inh -82 (no result: Tcruzi prolif, IDH1 R132H inh)
C[C@@H]1CCCCO[C@@H](CN(C)C(=O)CCC(F)(F)F)[C@@H](C)CN([C@@H](C)CO)C(=O)c2cc(NC(=O)Nc3ccc4c(c3)OCO4)ccc2O1	none
